For orientation: IC50 means the concentration that gives 50% inhibition. Read a low IC50 as inhibition by little substance.

For data set [1], the system named is HCT-116. The experiment in a line: Cytotoxicity against human p53-deficient HCT116 cells after 72 hrs by MTT assay. Type of data set: functional, cell-based. The following applies: HCT-116, 72 h. Put shortly:
(§1)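 Cells seeded at 2500–30,000 per well according to cell type and pre-incubated 24 h at 37 °C, 5% CO2. Four-fold dilutions of compounds dissolved in 10% DMSO were added at time zero, in quadruplicate, then incubated 72 h. MTT was added for a further 1–4 h and formazan dissolved in 10% aq SDS (pH 5.5) overnight at 37 °C. OD was read at 540 nm. Survival was taken as % of mean control OD, and IC50 was read from dose-response curves.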
A general note: Tetrazolium assays rely on reduction of a dye to a coloured formazan, in cell work by metabolically active cells.

The test system of data set [2] is HCT-116. The experiment in a line: Cytotoxicity against human HCT116 cells after 72 hrs by MTT assay. Type of data set: functional, cell-based. Conditions: HCT-116, 72 h. In outline:
as §1

Data set [3] has as its system A549. As to the kind of experiment: Cytotoxicity against human A549 cells after 72 hrs by MTT assay. Type of data set: functional, cell-based. The following applies: A549, 72 h. In outline:
as §1

Data set [4] is described as follows: Therapeutic index, ratio of IC50 for human MRC5 cells to IC50 for human CCRF-CEM cells. Type of data set: cell-based. Conditions: MRC5 cells versus CCRF-CEM cells, read-out: Ratio IC50.
For data set [5], the system named is BJ. The experiment in a line: Cytotoxicity against human BJ cells after 72 hrs by MTT assay. Type of data set: cell-based. In outline:
as §1

The test system of data set [6] is CCRF-CEM. The experiment in a line: Cytotoxicity against human CCRF-CEM cells after 72 hrs by MTT assay. In kind it is functional, cell-based.
Data set [7] deals with CCRF-CEM. The experiment in a line: Cytotoxicity against human daunorubicine resistant CEM cells after 72 hrs by MTT assay. Type of data set: functional, cell-based. In outline: as §1
Data set [8] in a line: Therapeutic index, ratio of IC50 for human BJ cells to IC50 for paclitaxel-resistant human K562 cells. In kind it is cell-based. Conditions: BJ cells versus paclitaxel-resistant K562 cells, read-out: Ratio IC50.
Data set [9] relates to K562. As to the kind of experiment: Cytotoxicity against human paclitaxel resistant K562 cells after 72 hrs by MTT assay. The following applies: K562, 72 h. In kind it is functional, cell-based. In outline:
as §1

Data set [10] is described as follows: Therapeutic index, ratio of IC50 for human BJ cells to IC50 for human K562 cells. The following applies: BJ cells versus K562 cells, read-out: Ratio IC50. In kind it is cell-based.
Data set [11] has as its system MRC5. As to the kind of experiment: Cytotoxicity against human MRC5 cells after 72 hrs by MTT assay. In kind it is cell-based. Conditions: MRC5, 72 h. Put shortly:
as §1

A short description of data set [12]: Therapeutic index, ratio of IC50 for human BJ cells to IC50 for human CCRF-CEM cells. In kind it is cell-based. Conditions: BJ cells versus CCRF-CEM cells, read-out: Ratio IC50.
Data set [13] relates to K562. The experiment in a line: Cytotoxicity against human K562 cells after 72 hrs by MTT assay. Type of data set: functional, cell-based. The following applies: K562, 72 h. In outline:
as §1

The structures appear in SMILES notation.

`CC(C)[C@@H]1CC[C@]2(C(=O)O)CC[C@]3(C)[C@H](CC[C@@H]4[C@@]5(C)CC(Br)C(=O)C(C)(C)[C@@H]5CC[C@]43C)[C@@H]12` (mixture of isomers): the IC50 in data set [1] was determined as 4.1 µM; in [2], 4.3 µM; in data set [3], 11.9 µM; in data set [5], 17.8 µM; in [6] it was 1 µM; in data set [7], 11.4 µM. Further, the IC50 in data set [9] was determined as 1.7 µM; in data set [11] it was 14.6 µM; in data set [13], 1.6 µM. Moreover, the selectivity ratio in data set [4], in data set [8], in data set [10] and in data set [12] was over 10 in each case.

Values taken from ChEMBL document CHEMBL2034860, “Cytotoxic heterocyclic triterpenoids derived from betulin and betulinic acid” (Bioorg Med Chem, 2012).
